Results reported in the RNAGym collection of RNA variant scans (doi:10.1101/gad.245936.114).
Variants at the floor of the assay were thinned out.

B1: tRNA (parent)
chain: CUCUCGGUAGCCAAGUUGGUUUAAGGCGCAAGACUUUAAUUUAUCACUACGAAAUCUUGAGAUCGGGCGUUCGACUCGCCCCCGGGAGAUUUUUUCCUCGAGCAA

Variants of: B1
Assay: nonsense suppression (GFP-seq) (ratio to wild type); higher = more function; SUP4oc tRNA, yeast GFP reporter sort-seq
How it was run: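 Yeast carrying genome-integrated SUP4oc tRNA variants from a library with ~3% random mutations were grown in raffinose/galactose medium with 80 mg/L adenine. Each strain also carried a galactose-driven GFP ochre reporter and RFP. Cells were sorted into GFP/RFP bins, and each bin was Illumina-sequenced (phred ≥30). Nonsense suppression (GFPSEQ) is the bin median GFP/RFP, weighted by each variant's estimated cell share per bin, relative to wild-type SUP4oc; variants needed ≥100 reads and ≥30 cells.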

Variant | nonsense suppression
CUCUCGGUAGCCAAGUUGGUUUAAGGCUCAAGACUUUAAUUUAUCACUACGAAAUCUUGAGAUCGGGCGUUCGACACGCCCCCGGGAGAUUUUUUCCUCGAGCAA [G28U U76A] | ≤ 0.026
CUCUUGGACCCUAAGUUGGUUUAAUGCGCAGGACUUUAAUUUAUCACUACGAAAUCUUGAGAUCGGGCGUUCGACUCGCCCCCGGGAGAUUUUUUCCUCGAGCAA [C5U U8A A9C G10C C12U G25U A31G] | ≤ 0.026
CUCUCGGUAGCCAAGUUGGUUUAAGGCGCAAGACUUUAAUUUAUCACUACGAAAUCUUGAGGUCCGGCGUUCGACUCGCCCCCGGGAGAUUUUUUCCUCGAGCAA [A62G G65C] | ≤ 0.026
CUCUCGGUGGCCGAGUUGGUUUAAGGCGCAAGACUUUAAUUUAUCACUACGAAAUCUUGAGAUCGGGCGUUCGACUCGCCCCCGGGAGAUUUUUUCCUCGAGCAA [A9G A13G] | 0.205
CUCUCGGUAGCCAAGUUGGCUUAAGGCGCAAGACUUUAAUUUAUCACUACGAAAUCUUGAGAUCGGGCGUUCGACUCGCCCCCGGAAGAUUUUUUCCUCGAGCAA [U20C G86A] | ≤ 0.026
CUCUUGGUAGCCAAGUUGCUUUAAGGCGCAAGACAUUAAUUUAUCACUACGAAAUCUUGAGAUCGGGCGUUCGACUCGCCCCCGGGAGGUUUUUUCCUCGAGCAA [C5U G19C U35A A89G] | ≤ 0.026
CUCUCGGUAGCCUAGUUGGUUUAAGGCGCAAGACUUUAAUUUAUCACUACGAAAUCUUGAGAUCGGGCGUUCGACUCGCCACCGGGAGAUUUUUUCCUCGAGCAA [A13U C81A] | ≤ 0.026
CUCUCGGUAGCCAAGUUGGUUUAAGGCGCAAGAUUUUAAUUUAUCACUACGAAAUCUUGAGAUCGGGCGAUCGACUCGCCCCCGGGAGAUUUUUUCCUCGAGCAA [C34U U70A] | ≤ 0.026
CUCUCGGUAGCCAAGUUGGUUUAAGGCACAAGGCUUUAAUUUAUCACUACGAAAUCUUGAGAUCGGGCGUUCGACUCGCCCCCGGGAGAUUUUUUCCUCGAGCAA [G28A A33G] | 0.161
CUCUCGGUAGCCAAGUUGGUUUAAGGCGCAAGACUUUAAUUUAUCACUACGAAAUCUUGACAUCGGGCGUUCGUCUCGCCCCGGGGAGAUUUUUUCCUCGAGCAA [G61C A74U C83G] | ≤ 0.026
CUCUCGGUAGCCAAGUUGGUUUAAGGCGCAAGGCUUUAAUUUAUCACUACGAAAUCUUAAGAUCGGGCGUUCGACUAGCCCCAGGGAAAUUUUUUCCUCGAGCAA [A33G G59A C77A C83A G88A] | ≤ 0.026
CUCUCGGUAGCCAAGUUGGUUUAAGGCGCAAGACUUUAAUUUAUCACUACGAAAUCUUGAGAUCGGGCGUUCGACACGCCCUCGGGAGAUUUUUUCCUCGAGCAA [U76A C82U] | ≤ 0.026
CUCUCGGUGGCCAAGUUGGUCUAAGGCGCAAGACUUUAAUUUAUCACUACGAAAUCUUGUGAUCGGGCGUUCGACUCGCCCCCGGGAGAUUUUUUCCUCGAGCAA [A9G U21C A60U] | ≤ 0.026
UUGUCGGUAGCCAAGUUGGUUUAAGGCGCAAGACUUUAAUUUAUCACUACGAAAUCUUGAGAUCGGGCGUUCGACUCGCCCCCGGAAGAUUUUUUCCUCGAGCAA [C1U C3G G86A] | ≤ 0.026
CCCUCGGUAGCCAAGUUGGUUUAAGGCGCAAGACUUUAAUUUAUCACUACGAAAUCUUGCGAUCGGGCGUUCGAUUCGCCCCCGGGAGAUUUUUUCCUCGAGCAA [U2C A60C C75U] | ≤ 0.026
CUCUCGGUAGGCAAGUUGGUUUAAGGCGCAAGAAUUUAAUUUAUCACUACGAAAUCUUGAGAACCGGCGUUCGACUCGCCCCCGGGAGAUUUUUUCCUCGAGCAA [C11G C34A U63A G65C] | ≤ 0.026
CUCUCGGUAGUCAAGUUGGUUUAAGGCGCAAGACUUUAAUUUAUCACUACGAAAUCUUGACAUCGGGCGUUCGACUCGCCCCCGGGAGAUUUUUUCCUCGAGCAA [C11U G61C] | 0.0829
CUCUCGGUAGCCAAGUUGGCUUAAGGCGCAAGACUUUAAUUUAUCACUACGAAAUCUUAAGAUCGGGCGUUCGACUCGCCCCCGGGAGAUUUUUUCCUCGAGCAA [U20C G59A] | 0.0894
CUCUCGGUAGCCAAGUUGGUGUAAGGCGCAAGACUUUAAUUUAUCACUACGAAAUCUUGAGAUCAGGCGUUCGACUCGCCCCCGGGAGAUUUUUUCCUCGAGCAA [U21G G65A] | 0.0483
CUCUCGGUAGCCAAGUUGGUUUACGGCGCAAGACUUUAAUUUAUCACUACGAAAUCUUGAGAUCGGGCGUUCGACUCGCCCCUGGGAGAUUUUUUCCUCGAGCAA [A24C C83U] | 0.383
CUCUCCGUAGCCAAGUUGGUUUAAGGCGCAAGAGUUUAAUUUAUCACUACGAAUUCUUGAGAUCGGGCGUUCGACUCGCCCCCGGGAGAUUUUUUCCUCGAGCAA [G6C C34G A54U] | ≤ 0.026
CGCUCGGUAGCCAAGUUGUUUUAAGGCGCAUGACUUUAAUUUAUCACUACGAAAUCUUGAGAUCGGGCGUUCGACUCGCCCCAAGGAGAUUUUUUCCUCGAGCAA [U2G G19U A31U C83A G84A] | ≤ 0.026
CUCUCGGUAGCCAAGUUGGUUUAACGCGCAAGACUUUAAUUUAUCACUACGAAAUCUUGAGAUCGGGCGUUCGACUCGCCCCCGGGAGAUUUUUUCCUCGAGCAA [G25C] | 0.185
CUCUCGGUAGCCAAGUUUGUUUAAGGCGCAAGACUUUAAUUUAUCACUACGAAACCUUGAGAUCGGGCGUUCGACUCGCCCCCGGGAGAUUUUUUCCUCGAGCAA [G18U U55C] | 0.0402
CUCUCGGUAGCCAAGAUGGUUUAAGGCGCAAGACUUUAAUUUAUCACUACGAAAUCUUGGGAUCGGGCGUUCGACUCGCCCCCGGGAGAUUUUUUCCUCGAGCAA [U16A A60G] | 0.247
CCCUCGGUAGCCAAGUUGGUUUAAGGCGCAAGACUUUAAUUUAUCACUACGAAAUUUUGAGAUCGGGCGUUCGACUCGCCCCCGGGAGAUUUUUUCCUCGAGCAA [U2C C56U] | ≤ 0.026
CUCUCGGUAGCCAAGGUGGUUUAAGGCGCAAGACUUUAAUUUAUCACUACGAACUCUUGAGAUCGGGCGUUCGACUCGCCUCCGGGAGAUUUUUUCCUCGAGCAA [U16G A54C C81U] | 0.0601
